Source: ChEMBL document CHEMBL1772946, “Identification and initial SAR of silybin: an Hsp90 inhibitor” (Bioorg Med Chem Lett, 2011)
Activity calls are given as the source filed them. The calls are words filed in the database; no cut-off is given here.

Columns and labels:
SK-BR-3 = assay: Antiproliferative activity against estrogen receptor-deficient human SKBR3 cells expressing HER2; type: functional
Summary of the method: (§1)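 Cell proliferation assay against SKBr3 (ER-negative, HER2-overexpressing) and MCF-7 (ER-positive) breast cancer cells. Values are mean ± standard deviation of at least two separate experiments, each performed in triplicate.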

MCF7 = assay: Antiproliferative activity against human MCF7 cells expressing estrogen receptor; type: functional; summary of the method: as §1
[1] = biological target: T1, Heat shock protein HSP90 (Homo sapiens) (UniProt P07900+P08238); assay: Inhibition of Hsp90 in human MCF7 cells assessed as degradation after 24 hrs by Western blot analysis
[2] = biological target: T1, Heat shock protein HSP90 (Homo sapiens); assay: Inhibition of Hsp90 in human MCF7 cells assessed as Akt degradation after 24 hrs by Western blot analysis; type: cell-based
Summary of the method: (§2)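 MCF-7 breast cancer cells were treated for 24 h with a range of compound concentrations. Cell lysates were probed by Western blot for Her2, Raf, Akt and Hsp90, with actin as a non-client control.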

[3] = biological target: T1, Heat shock protein HSP90 (Homo sapiens); assay: Inhibition of Hsp90 in human MCF7 cells assessed as Raf degradation after 24 hrs by Western blot analysis; type: cell-based; summary of the method: as §2
[4] = biological target: T1, Heat shock protein HSP90 (Homo sapiens); assay: Inhibition of Hsp90 in human MCF7 cells assessed as Her2 degradation after 24 hrs by Western blot analysis; type: cell-based; summary of the method: as §2
[5] = biological target: T1, Heat shock protein HSP90 (Homo sapiens); assay: Inhibition of Hsp90 in human MCF7 cells assessed as Hsp90 degradation at 50 to 1000 uM by Western blot analysis; type: cell-based
[6] = biological target: T2, Heat shock protein HSP 90 (Oryctolagus cuniculus) (UniProt P11500); assay: Inhibition of Hsp90-dependent activation of [35S]-labeled His-tagged […] in rabbit reticulocyte lysate at 2 mM by anti-His-tag pull down assay
T2 sequence (whole entry): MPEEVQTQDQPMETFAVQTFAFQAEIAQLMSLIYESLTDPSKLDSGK

[7] = biological target: T1, Heat shock protein HSP90 (Homo sapiens); assay: Inhibition of Hsp90 in human MCF7 cells assessed as Her2 degradation at 50 to 1000 uM by Western blot analysis; type: cell-based
[8] = biological target: T2, Heat shock protein HSP 90 (Oryctolagus cuniculus); assay: Inhibition of Hsp90-dependent activation of [35S]-labeled His-tagged […] in rabbit reticulocyte lysate by anti-His-tag pull down assay
[9] = biological target: T2, Heat shock protein HSP 90 (Oryctolagus cuniculus); assay: Inhibition of Hsp90-dependent maturation of [35S]-labeled His-tagged […] in rabbit reticulocyte lysate at 2 mM by anti-His-tag pull down assay
[10] = biological target: T1, Heat shock protein HSP90 (Homo sapiens); assay: Inhibition of Hsp90 in human MCF7 cells assessed as Raf degradation at 50 to 1000 uM by Western blot analysis; type: cell-based
Oryctolagus cuniculus = species: Oryctolagus cuniculus; assay: Inhibition of Hsp90/Cdc37 interaction with [35S]-labeled His-tagged […] in rabbit reticulocyte lysate at 2 mM by Western blot analysis
[11] = biological target: T1, Heat shock protein HSP90 (Homo sapiens); assay: Inhibition of Hsp90 in human MCF7 cells assessed as Akt degradation at 50 to 1000 uM by Western blot analysis; type: cell-based
[12] = biological target: T2, Heat shock protein HSP 90 (Oryctolagus cuniculus); conditions: 1 ug/ml
[13] = biological target: T2, Heat shock protein HSP 90 (Oryctolagus cuniculus); conditions: 1 ug/ml; remark: listed apart in the source

| Structure (SMILES) | Activity (SK-BR-3) | Activity (MCF7) | other results |
| --- | --- | --- | --- |
| COc1cc(C2Oc3cc(/C=C/C(=O)c4ccc(O)cc4O)ccc3OC2CO)ccc1O (configuration not stated) | 37.14 µM | 16.91 µM |  |
| COc1cc(C2Oc3cc(C4CC(=O)c5ccc(O)cc5O4)ccc3OC2CO)ccc1O (configuration not stated) | 41.91 µM | 41.58 µM |  |
| COc1cc(C2Oc3cc(/C=C/C(=O)c4c(O)cccc4O)ccc3OC2CO)ccc1O (configuration not stated) | 25.03 µM | 22.58 µM |  |
| COc1cc(C2Oc3cc([C@H]4Oc5cc(O)cc(O)c5C(=O)[C@@H]4O)ccc3OC2CO)ccc1O (stereo in doubt) [SILIBININ] | 197 µM | 222.8 µM |  |
| COc1cc(C2Oc3cc(/C=C/C(=O)c4cc(O)ccc4O)ccc3OC2CO)ccc1O (configuration not stated) | 35.84 µM | 12.17 µM |  |
| COc1cc(C2Oc3cc(C4CC(=O)c5cc(O)ccc5O4)ccc3OC2CO)ccc1O (configuration not stated) | 15.63 µM | 15.62 µM | inhibition [1]: Dose-dependent effect; inhibition [2]: Dose-dependent effect; inhibition [3]: Dose-dependent effect; inhibition [4]: Dose-dependent effect |
| COc1cc(C2Oc3cc(C4CC(=O)c5ccccc5O4)ccc3OC2CO)ccc1O (configuration not stated) | 16.25 µM | 13.66 µM |  |
| COc1cc(C2Oc3cc(/C=C/C(=O)c4ccccc4O)ccc3OC2CO)ccc1O (configuration not stated) | 19.87 µM | 12.07 µM |  |
| COc1cc(C2Oc3cc(C4Oc5cc(O)ccc5C(=O)C4O)ccc3OC2CO)ccc1O (configuration not stated) | 16.04 µM | 11.92 µM |  |
| COc1cc(C2Oc3cc(C4CC(=O)c5c(O)cc(O)cc5O4)ccc3OC2CO)ccc1O (configuration not stated) | 101.2 µM | 104.2 µM |  |
| O=C1c2c(O)cc(O)cc2OC(c2ccc3c(c2)OC(c2ccc(O)cc2)C(CO)O3)C1O (configuration not stated) | 210.6 µM | 138.7 µM |  |
| COc1cc(C2Oc3cc(C4CC(=O)c5c(O)cccc5O4)ccc3OC2CO)ccc1O (configuration not stated) | 47.73 µM | 50.32 µM |  |
| COc1cc(C2Oc3cc([C@H]4Oc5cc(O)cc(O)c5C(=O)[C@@H]4O)ccc3OC2CO)ccc1O (stereo in doubt; 24) [SILIBININ] | 196.3 µM | 196.4 µM |  |
| COc1cc(C2Oc3cc([C@H]4Oc5cc(O)cc(O)c5C(=O)[C@@H]4O)ccc3OC2CO)ccc1O (stereo in doubt) |  |  | inhibition [5]: Active; inhibition [6]: Active; inhibition [7]: Active; inhibition [8]: Dose-dependent effect; inhibition [9]: Active; inhibition [10]: Active; inhibition (Oryctolagus cuniculus): inactive; inhibition [11]: Active |
| COc1cc(C2Oc3cc(/C=C/C(=O)c4c(O)cc(O)cc4O)ccc3OC2CO)ccc1O (configuration not stated) | 111.4 µM | 109.3 µM |  |
| COC1=C2C[C@@H](C)C[C@H](OC)[C@H](O)[C@@H](C)/C=C(\C)[C@H](OC(N)=O)[C@@H](OC)/C=C\C=C(/C)C(=O)NC(=CC1=O)C2=O |  |  | inhibition [12]: Active; inhibition [13]: Active |
| COc1cc(C2Oc3cc(C4Oc5cccc(O)c5C(=O)C4O)ccc3OC2CO)ccc1O (configuration not stated) | 11.9 µM | 17.66 µM |  |
| COc1cc(C2Oc3cc(C4Oc5ccccc5C(=O)C4O)ccc3OC2CO)ccc1O (configuration not stated) | 11.12 µM | 13.42 µM | inhibition [1]: Dose-dependent effect; inhibition [2]: Dose-dependent effect; inhibition [3]: Dose-dependent effect; inhibition [4]: Dose-dependent effect |
| COc1cc(C2Oc3cc(C4Oc5ccc(O)cc5C(=O)C4O)ccc3OC2CO)ccc1O (configuration not stated) | 13.41 µM | 17.8 µM |  |
